We go through 25 compounds from ChEMBL document CHEMBL1124806, “Synthesis of quaternary amine ether lipids and evaluation of neoplastic cell growth inhibitory properties” (J Med Chem, 1990).

Structures are written as SMILES. A value given as a limit tells only on which side of the number the result lay.

For assay [1], the system named is HL-60. Kind of assay: Inhibition of neoplastic cell proliferation in the HL-60 human promyelocytic leukemia cells. The assay is classed as functional. To be noted: read-out: ID50 (the source's name). An outline of the steps:
(§1)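 HL-60 cells are kept in RPMI 1640 with 10% FBS and 2 mM glutamine under 5% CO2. They are seeded at 5 × 10^5 cells/mL with a range of lipid concentrations, diluted into medium from 1 mg/mL ethanol stocks. After 48 h, viable cells are counted by hemocytometer with trypan blue. ID50 values are averaged, and SD is taken from the averaged ID50s.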

A further assay concerns the target Protein kinase C (PKC). Kind of assay: Inhibition of Protein Kinase C (PKC) isolated from HL-60 human promyelocytic leukemia cells. The assay is classed as cell-free. A digest of the protocol: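 Partially purified PKC from HL-60 cells, pH 7.5, in 25 mM Tris, 10 mM MgCl2, 0.1 mM CaCl2, 40 μg/mL histone, 20 μg/mL phosphatidylserine, 2.5 μM OAG, and 10 μM ATP with [γ-32P]ATP. Analogue in ethanol is added before the enzyme starts the reaction, with a 0.1% ethanol control. The reaction runs 20 min at 30 °C and is stopped with BSA and ice-cold 25% TCA. Filter-bound 32P-histone is counted; duplicates.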

Assay [2] deals with HL-60. The assay can be described thus: Inhibition of neoplastic cell proliferation with the HL-60 human promyelocytic leukemia cells. The assay is classed as functional. To be noted: read-out: ID50 (the source's name). A digest of the protocol:
as §1

Regarding `CCCCCCCCCCCCCCCCSCC(C[N+](C)(C)C)OC.[Br-]` (stereo unspecified), the figures for the IC50 in the assay on HL-60 [1] and on Protein kinase C (PKC) were 2200 nM and 25000 nM, respectively.
On the same counts, the results for `CCCCCCCCCCCCCCCCOCC(COCC[N+](C)(C)C)OC.[Br-]` (stereo unspecified) are 1850 nM and 31000 nM.
On the same counts, the results for `CCCCCCCCCCCCCCCCOCC(COCCCC[N+](C)(C)C)OCC.[Br-]` (stereo unspecified) are 1860 nM and above 40000 nM.
For `CCCCCCCCCCCCCCCCOCC(C[N+]1(C)CCC(O)CC1)OCC` (stereo unspecified), the IC50 in the assay with HL-60 [1] was determined as 2720 nM.
Consider `CCCCCCCCCCCCCCCCOCCC[N+](C)(C)C.[Br-]`, for which the IC50 in the assay on HL-60 [1] was 1610 nM; against Protein kinase C (PKC), above 40000 nM.
On the same counts, the results for `CCCCCCCCCCCCCCCCCCOCC(COP(=O)([O-])OCC[N+](C)(C)C)OC` (stereo unspecified) [EDELFOSINE] are 2010 nM and 12000 nM.
Regarding `CCCCCCCCCCCCCCCCCCSCC(C[N+](C)(C)CCCO)OC.[I-]` (stereo unspecified), the IC50 came out at 3350 nM in the assay on HL-60 [1] and 5000 nM against Protein kinase C (PKC).
For the compound `CCCCCCCCCCCCCCCCOCC(C[N+](C)(C)C)OC.[Br-]` (stereo unspecified), the IC50 is 1590 nM with HL-60 [1] and above 40000 nM against Protein kinase C (PKC).
As for `CCCCCCCCCCCCCCCCSCC(C[N+](C)(C)CCCO)OCC` (stereo unspecified), the IC50 in the assay on HL-60 [2] is 2950 nM.
On the same count and under the same terms, the figure for `CCCCCCCCCCCCCCCCSCC(C[N+](C)(C)CCO)OCC` (stereo unspecified) is 3720 nM.
As to `CCCCCCCCCCCCCCCCOCCC[n+]1ccccc1.[Br-]`, the values for the IC50 in the assay with HL-60 [1] and on Protein kinase C (PKC) were 820 nM and above 40000 nM, respectively.
For `CCCCCCCCCCCCCCCCOCCCOCCCC[N+](C)(C)C`, the IC50 in the assay with HL-60 [1] was found to be 1560 nM.
On the same count and under the same terms, the same measure for `CCCCCCCCCCCCCCCCOCC(COCCCC[n+]1ccccc1)OCC` (stereo unspecified): 780 nM; for `CCCCCCCCCCCCCCCCSCC(COCCCC[N+](C)(C)C)OCC` (stereo unspecified): 1830 nM; for `CCCCCCCCCCCCCCCCOCC(C[n+]1ccccc1)OCC` (stereo unspecified): 1010 nM.
As to `CCCCCCCCCCCCCCCCSCC(C[N+](C)(C)CCO)OC` (stereo unspecified), the IC50 in the assay with HL-60 [2] worked out at 4660 nM.
`CC1(C)OCC(C[N+](C)(C)CCO)O1` (stereo unspecified): the IC50 in the assay on HL-60 [1] was above 10000 nM.
Same read-out and setting: the figure for `CCCCCCCCCCCCCCCCOCC(COCCCCCCCCCC[N+](C)(C)C)OC` (stereo unspecified) is 3790 nM; for `CCCCCCCCCCCCCCCCCCOCC(COCCCC[N+](C)(C)C)OCC` (stereo unspecified) it is 1260 nM.
The same measure, in the same setting: the same measure for `CCCCCCCCCCCCCCCCOCC(COCCC[N+](C)(C)C)OC` (stereo unspecified): 1200 nM.
`CCCCCCCCCCCCCCCCOCC(COCCCCCC[N+](C)(C)C)OC.[Br-]` (stereo unspecified): the IC50 in the assay on HL-60 [1] was 1750 nM; against Protein kinase C (PKC), above 40000 nM.
In the case of `CCCCCCCCCCCCCCCCCC1OCC(COCCCC[N+](C)(C)C)O1` (stereo unspecified), the IC50 in the assay on HL-60 [1] is 2820 nM.
In the case of `CCCCCCCCCCCCCCCCCC1OCC(C[N+](C)(C)CCCO)O1.[Br-]` (stereo unspecified), the IC50 turned out to be 6470 nM in the assay with HL-60 [1] and 13000 nM at Protein kinase C (PKC).
On to `CCCCCCCCCCCCCCCCOCC(C[N+](CC)(CC)CC)OCC` (stereo unspecified), for which the IC50 in the assay on HL-60 [1] stood at 680 nM.
As to `CCCCCCCCCCCCCCCCOCC(COCCCC[N+](C)(C)C)OC.[Br-]` (stereo unspecified), the IC50 was 2300 nM with HL-60 [1] and above 40000 nM on Protein kinase C (PKC).
